Results as given in ChEMBL document CHEMBL2346542, “Preliminary biological evaluation and mechanism of action studies of selected 2-arylindoles against glioblastoma” (Bioorg Med Chem, 2013).
Activity calls are given as the source filed them. The calls are words filed in the database; no cut-off is given here.

Columns and labels:
U-87 MG [1] = assay: Induction of oxidative stress in human U87MG cells assessed as increase in reactive oxygens species generation at 100 uM after 1 hr by H2DCFDA dye based flow cytometry; format: functional, cell-based; details: U-87MG ATCC
Procedure, shortened: (§1)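 1321N1 (DMEM, 10% FBS, 2 mM glutamine) or U87MG (EMEM, 10% FBS, glutamine, pyruvate, NEAA) cells seeded at 20,000/well and attached overnight. Loaded with 25 µM carboxy-H2DCFDA for 30 min at 37 °C in the dark, then treated for 60 min; TBHP 100 µM was the positive control, vehicle ≤0.5% ethanol/DMSO. Washed in HBSS, trypsinised, then flow cytometry at 488/519 nm.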

1321-N1 [2] = assay: Induction of oxidative stress in human 1321N1 cells assessed as increase in reactive oxygens species generation at 100 uM after 1 hr by H2DCFDA dye based flow cytometry; format: functional, cell-based; procedure, shortened: as §1
U-87 MG [3] = assay: Induction of oxidative stress in human U87MG cells assessed as increase in reactive oxygens species generation at 500 uM after 1 hr by H2DCFDA dye based flow cytometry; format: functional, cell-based; details: U-87MG ATCC
Procedure, shortened: (§2)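 Cells at 20,000/well in six-well plates, attached overnight. Loaded with 25 µM carboxy-H2DCFDA for 30 min at 37 °C in the dark, then given compound at 500 µM for 60 min. Positive control TBHP 100 µM. Washed in HBSS, trypsinized, resuspended in PBS, strained. Flow cytometry at FITC ex/em 488/519 nm. Vehicle ≤0.5% ethanol and DMSO.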

1321-N1 [4] = assay: Induction of oxidative stress in human 1321N1 cells assessed as increase in reactive oxygens species generation at 500 uM after 1 hr by H2DCFDA dye based flow cytometry; format: functional, cell-based; procedure, shortened: as §2
[5] = Antiproliferative activity against human U251MG cells assessed as inhibition of cell growth after 72 hrs by MTT assay; format: functional, cell-based; details: U-251, 72 h
Procedure, shortened: (§3)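 Short-term GBM cultures derived from tumour biopsies, and U251MG, kept in Hams F10 with 10% foetal calf serum at 37 °C without CO2. Cells seeded at 10³ per well and grown 48 h. Then dosed at 0.01–1000 µM in quadruplicate, compound renewed every 24 h, followed by 24 h recovery in compound-free medium. MTT (1 mg/mL) added for 4 h, formazan dissolved in DMSO, OD570 read. IC50 from nonlinear regression vs untreated controls.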

[6] = Antiproliferative activity against human IN1760 cells assessed as inhibition of cell growth after 72 hrs by MTT assay; format: functional, cell-based; details: IN1760, 72 h; procedure, shortened: as §3
[7] = Antiproliferative activity against human IN1265 cells assessed as inhibition of cell growth after 72 hrs by MTT assay; format: functional, cell-based; procedure, shortened: as §3
[8] = Antiproliferative activity against human IN1472 cells assessed as inhibition of cell growth after 72 hrs by MTT assay; format: functional, cell-based; details: IN1472, 72 h; procedure, shortened: as §3
[9] = Antiproliferative activity against human IN859 cells assessed as inhibition of cell growth […] by MTS assay; format: functional, cell-based
U-87 MG [10] = assay: Induction of autophagy in human U87MG cells assessed as acidic vesicular organelle formation at 500 uM after 1 hr by acridine orange based flow cytometry in presence of 5 mM, MA; format: functional, cell-based; details: U-87MG ATCC
Procedure, shortened: (§4)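 Acridine orange AVO assay as above: compound at 500 µM for 60 min, given together with 3-methyladenine 5 mM dissolved in medium. Then 3 µM acridine orange for 15 min at 37 °C, flow cytometry at ex/em 488/615 nm. Two experiments.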

1321-N1 [11] = assay: Induction of autophagy in human 1321N1 cells assessed as acidic vesicular organelle formation at 500 uM after 1 hr by acridine orange based flow cytometry in presence of 5 mM, MA; format: functional, cell-based; procedure, shortened: as §4
U-87 MG [12] = assay: Induction of autophagy in human U87MG cells assessed as acidic vesicular organelle formation at 500 uM after 1 hr by acridine orange based flow cytometry; format: functional, cell-based; details: U-87MG ATCC
Procedure, shortened: (§5)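 Cells at 20,000/well in six-well plates, attached overnight. Treated with compound at 500 µM for 60 min, then stained with 3 µM acridine orange for 15 min at 37 °C in the dark. Washed in PBS, trypsinized, strained. Red fluorescence read by flow cytometry at ex/em 488/615 nm (PE-Texas Red). Vehicle ≤0.5% ethanol. One of two experiments shown.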

1321-N1 [13] = assay: Induction of autophagy in human 1321N1 cells assessed as acidic vesicular organelle formation at 500 uM after 1 hr by acridine orange based flow cytometry; format: functional, cell-based; procedure, shortened: as §5
U-87MG ATCC = assay: Antiproliferative activity against human U87MG cells assessed as inhibition of cell viability after 48 hrs by MTS assay in presence of 500 uM antioxidant, ascorbic acid; format: functional, cell-based
1321-N1 [14] = assay: Antiproliferative activity against human 1321N1 cells assessed as inhibition of cell viability after 48 hrs by MTS assay in presence of 500 uM antioxidant, ascorbic acid; format: functional, cell-based
U-87 MG [15] = assay: Induction of oxidative stress in human U87MG cells assessed as reactive oxygens species generation at 500 uM after 1 hr by H2DCFDA dye based flow cytometry in presence of 500 uM antioxidant, ascorbic acid; format: functional, cell-based; details: U-87MG ATCC
Procedure, shortened: (§6)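 Run as the carboxy-H2DCFDA ROS flow-cytometry assay (25 µM dye for 30 min, then compound at 500 µM for 60 min, read at ex/em 488/519 nm), with ascorbic acid 500 µM added under the same procedure and time point.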

1321-N1 [16] = assay: Induction of oxidative stress in human 1321N1 cells assessed as reactive oxygens species generation at 500 uM after 1 hr by H2DCFDA dye based flow cytometry in presence of 500 uM antioxidant, ascorbic acid; format: functional, cell-based; procedure, shortened: as §6
[17] = Antiproliferative activity against human U87MG cells assessed as inhibition of cell growth after 48 hrs by MTS assay; format: functional, cell-based, U-87MG ATCC
Procedure, shortened: (§7)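 1321N1 grown in DMEM with 10% FBS and 2 mM L-glutamine; U87MG in EMEM with 10% FBS, 2 mM L-glutamine, 1 mM pyruvate and 1% NEAA; 37 °C, 5% CO2. Seeded overnight at 3500 (1321N1) or 4000 (U87MG) cells/200 μl, 50–60% confluent. Compound added in quadruplicate for 48 h. MTS reagent added for 60 min, A490 read. IC50 vs vehicle (≤0.5% ethanol or DMSO) by nonlinear regression.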

[18] = Antiproliferative activity against human 1321N1 cells assessed as inhibition of cell growth after 48 hrs by MTS assay; format: functional, cell-based; procedure, shortened: as §7
[19] = Antiproliferative activity against human U87MG cells assessed as inhibition of cell growth at 400 uM after 48 hrs by MTS assay; format: functional, U-87MG ATCC; details: U-87 MG, read-out: GI

## CC(C)(C)OO
U-87 MG [1]
  Activity: Active
1321-N1 [2]
  Activity: Active

## OCc1c(-c2ccccc2)[nH]c2ccccc12
U-87 MG [3]
  Activity: Active
1321-N1 [4]
  Activity: Active

## Oc1ccccc1-c1cc2ccccc2[nH]1 [2-(2'-HYDROXYPHENYL)-1H-INDOLE]
[5]
  IC50: 92 µM
[6]
  IC50: > 1000 µM
[7]
  IC50: 90 µM
[8]
  IC50: 48 µM
[9]
  IC50: 400 µM
U-87 MG [10]
  Activity: inactive
1321-N1 [11]
  Activity: inactive
U-87 MG [12]
  Activity: Active
1321-N1 [13]
  Activity: Active
U-87MG ATCC
  inhibition: inactive
1321-N1 [14]
  inhibition: inactive
U-87 MG [15]
  Activity: inactive
1321-N1 [16]
  Activity: inactive
U-87 MG [3]
  Activity: Active
1321-N1 [4]
  Activity: Active

## COc1ccccc1-c1cc2ccccc2[nH]1 [2-(2'-METHOXYPHENYL)-1H-INDOLE]
U-87 MG [3]
  Activity: inactive
1321-N1 [4]
  Activity: inactive
[17]; u-87mg atcc
  IC50: Not Active
[18]; 1321-n1
  IC50: Not Active

## O=Cc1c(-c2ccccc2)[nH]c2ccccc12 [2-PHENYL-1H-INDOLE-3-CARBALDEHYDE]
[17]; u-87mg atcc
  IC50: Not Active
[18]; 1321-n1
  IC50: Not Active

## c1ccc(-c2cc3ccccc3[nH]2)cc1 [2-PHENYL-1H-INDOLE]
U-87 MG [3]
  Activity: inactive
1321-N1 [4]
  Activity: inactive
[19]
  inhibition of growth at 400 µM: 7%
[17]; u-87mg atcc
  IC50: Not Active
[18]; 1321-n1
  IC50: Not Active

## OCc1c[nH]c2ccccc12 [INDOLE-3-CARBINOL]
[17]; Homo sapiens, U-87 MG, 48 h, read-out: IC50
  IC50: 526 µM
[18]; Homo sapiens, 1321-N1, 48 h, read-out: IC50
  IC50: 309 µM
